The results in this text go back to PubChem BioAssay.

Activity calls are given as the source filed them.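 The calls were made as follows, unless noted: active = potentiation averaged over duplicate wells exceeding buffer-only control mean by more than 3 SD; inactive = the rest.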

Chain of Potassium voltage-gated channel subfamily KQT member 1 (Homo sapiens) (P51787 whole entry, looked up): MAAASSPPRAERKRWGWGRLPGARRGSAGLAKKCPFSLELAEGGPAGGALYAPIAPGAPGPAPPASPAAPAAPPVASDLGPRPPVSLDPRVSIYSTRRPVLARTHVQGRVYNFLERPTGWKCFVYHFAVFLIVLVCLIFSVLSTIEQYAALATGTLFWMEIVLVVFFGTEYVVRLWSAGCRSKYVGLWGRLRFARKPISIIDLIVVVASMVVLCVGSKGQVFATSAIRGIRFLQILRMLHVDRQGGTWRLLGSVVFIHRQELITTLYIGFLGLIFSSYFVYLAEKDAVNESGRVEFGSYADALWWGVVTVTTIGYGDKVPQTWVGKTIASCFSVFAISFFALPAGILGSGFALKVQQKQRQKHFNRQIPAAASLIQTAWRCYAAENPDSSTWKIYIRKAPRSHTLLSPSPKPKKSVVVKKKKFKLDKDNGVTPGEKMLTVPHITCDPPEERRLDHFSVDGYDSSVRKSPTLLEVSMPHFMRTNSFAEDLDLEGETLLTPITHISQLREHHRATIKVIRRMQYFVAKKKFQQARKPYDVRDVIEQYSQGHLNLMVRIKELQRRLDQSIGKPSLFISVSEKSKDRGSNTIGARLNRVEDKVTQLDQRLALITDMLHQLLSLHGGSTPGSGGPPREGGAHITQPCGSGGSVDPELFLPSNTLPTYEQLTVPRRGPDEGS

System in one assay: not listed separately
The experiment in a line: thallium flux activation in parental CHO cells, counter-screen for KCNQ1 potentiator project (AID 493006;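 active = duplicate-averaged activation above buffer control mean plus 5 SD of those controls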;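 as to activation: fluorescence ratio of max minus min over baseline after K+ and Tl+ depolarization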). As to conditions: parental CHO-K1 cells, FluxOR thallium flux, at 10 µM; active compounds read high. In short, it runs like this: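 Material: untransfected host CHO-K1 cells with FluxOR thallium dye. Timing: overnight 37 °C plating, 90 min RT dye, 20 min compound. Detection: kinetic FluxOR fluorescence, 10 s baseline, 110 s after stimulus. Read-out basis: max-minus-min fluorescence over baseline, percent of buffer-to-R-L3 span. Replicates: duplicate wells per compound, percent values averaged.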
With `Cc1cccc(/C=C2/S/C(=N/N=C3\CC4CCC3(C)C4(C)C)NC2=O)c1` (stereo not given), the result was inactive.

With `COc1ccc(OC)c(S(=O)(=O)Nc2ccc3c(c2)N(C(C)=O)CCC3)c1`, the outcome was inactive.

As for `CC1CCCCN1S(=O)(=O)c1ccc(S(=O)(=O)N(CC(=O)Nc2ccccc2)Cc2cccs2)cc1` (stereo not given), the outcome was inactive.

`CCCCNC(=S)NNC(=O)c1nn(C)c(C)c1Cl`: the result was inactive.

Turning to `CSc1ccc(/C=N/NC(=O)c2cccs2)cc1`, the result was inactive.

Consider `CCCCCn1c(=S)[nH]c2ncccc2c1=O`, for which the activation is 206% (active).

With `COc1ccc(NC(=O)/C(=C/c2ccc(OC(C)=O)c(OC)c2)NC(C)=O)cc1`, the outcome was inactive.

For the compound `CCCN(CCC)C(=S)NC(=O)c1ccc(-c2ccccc2)cc1`, the activation is 436% (active).

For the compound `CCN1C(=O)/C(=C/c2ccc(OCc3ccc(C(=O)O)cc3)c(Cl)c2)NC1=S`, the activation is 136% (active).

Turning to `Cc1cc(S(=O)(=O)N2CCOCC2)ccc1OCC(=O)Nc1ccc(Br)cc1F`, the outcome was inactive.

On to `O=C(N/N=C/c1ccc(Sc2ccccn2)o1)c1cc2ccccc2cc1O`, for which the activation was 213% (active).

With `O=C(O)c1ccc2c(c1)C(=O)N(c1ccc(Cl)cn1)C2=O`, the outcome was inactive.

As to `COc1ccc(C(=O)CSc2nnc(CNC(=O)c3ccc(OC)cc3)n2C)cc1`, the result was inactive.

For the compound `O=C(NC(=S)Nc1ccccc1N1CCCC1)c1ccco1`, the activation is 174% (active).

On to `CSC(C(=O)c1cc2ccccc2o1)c1ccccc1` (stereo not given), for which the result was inactive.

In the case of `Cc1ccccc1N(CC(=O)N/N=C/c1cc(C)n(-c2ccccc2C)c1C)S(C)(=O)=O`, the outcome was inactive.

Regarding `COc1cccc(OC)c1C(=O)Nc1cccc(-c2ccc3nncn3n2)c1`, the result was inactive.

`Cc1nn(CC(=O)NC(C)c2ccccc2)c(=O)c2ccccc12` (stereo not given): the activation was 150% (active).

In the case of `Cc1sc2nc[nH]c(=S)c2c1-c1ccccc1`, the activation was 289% (active).

For `CN(C)CCCn1c(=O)n(C2CCCCC2)c(=O)c2c3c(sc21)CCCCC3`, the activation was 167% (active).

In the case of `CCOc1ccc(CN(CCC#N)C(=S)NC(=O)c2ccccc2)cc1`, the activation is 149% (active).

Another assay has as its target Potassium voltage-gated channel subfamily KQT member 1 (Homo sapiens) (UniProt P51787). Briefly: KCNQ1 potassium channel potentiators, confirmation, FluxOR thallium flux, CHO cells, duplicates (AID 493007).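 As to outcome: cells depolarized by a potassium plus thallium sulfate stimulus after compound.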 To be noted: KCNQ1 cell line, FluxOR thallium flux fluorescence, at 10 µM; active compounds read high, % of reference activator effect, buffer zero. In short, it runs like this: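 Test system – KCNQ1-expressing CHO cell line · Incubation – FluxOR dye loading 90 min, compound exposure 20 min, room temperature · Detection – FluxOR Tl+ flux fluorescence, 10 s baseline plus 110 s recording · Controls – buffer-only wells as 0% and R-L3 activator as 100%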
On to `O=C(Nc1nnc(-c2ccc(Cl)cc2)o1)c1ccccc1Br`, for which the potentiation is 86.5% (active).

`CC(=O)c1ccc(OCc2cc(C(=O)N(C)Cc3nc4c(C)cccc4[nH]3)no2)cc1`: the potentiation was 18% (active).

For `Cc1cc(C)c2nc(NC(=O)c3cc(C)on3)sc2c1`, the potentiation is 36% (active).

Take `O=C(NC(=S)NC1CCCCC1)c1ccc(F)cc1`: the result was inactive.

On to `O=c1cc(N2CCc3ccccc32)[nH]c(=O)n1Cc1ccc(F)cc1`, for which the result was inactive.

As to `S=c1nc(Cc2ccc(Cl)cc2)[nH]c2ccccc12`, the potentiation is 148% (active).

In the case of `Cc1sc2nc(C(C)C)nc(SCC(=O)N3c4ccccc4CC3C)c2c1C` (stereo not given), the potentiation was 47.5% (active).

For the compound `Cc1sc(NC(=O)c2ccccc2)c(C(c2ccc(Cl)cc2)N2CCN(CCO)CC2)c1C` (stereo not given), the result was inactive.

Take `O=C(COC(=O)c1ccccc1)Nc1ccccc1N1CCOCC1`: the outcome was inactive.

For the compound `S=c1[nH]c2ccc(Cl)cc2s1`, the potentiation was 228% (active).

In the case of `COc1ccc(CCC(=O)NCCOc2ccc(C)cc2)cc1`, the result was inactive.

`COc1cc(NS(=O)(=O)c2ccc(NC(=S)NC(=O)c3sc4cc(F)ccc4c3Cl)cc2)nc(OC)n1`: the result was inactive.

For the compound `CCOC(=O)C1CCCN(C(=O)C2CCN(S(=O)(=O)c3ccc4ccccc4c3)CC2)C1` (stereo not given), the outcome was inactive.

As for `CCc1ccc(NC(=O)C(=O)NNC(=O)c2cccc(OC)c2)cc1`, the potentiation was 124% (active).

For the compound `O=C(O)c1ccccc1C(=O)NNc1ccc(Cl)cc1`, the outcome was inactive.

`CCC(C)[C@H](N)c1nnc(SCC(=O)Nc2cccc(Cl)c2)o1` (stereo not given in full): the potentiation was 39.5% (active).

For the compound `Cn1c(=O)nc2n(Cc3ccccc3)c3ccccc3cc-2c1=O`, the outcome was inactive.

For `CSc1nsc(SCC(=O)Nc2ccccc2)n1`, the result was inactive.

`Cc1cccc(/C=C2/S/C(=N/N=C3\CC4CCC3(C)C4(C)C)NC2=O)c1` (stereo not given): the potentiation was 28% (active).

Turning to `COc1ccc(OC)c(S(=O)(=O)Nc2ccc3c(c2)N(C(C)=O)CCC3)c1`, the outcome was inactive.

On to `CC1CCCCN1S(=O)(=O)c1ccc(S(=O)(=O)N(CC(=O)Nc2ccccc2)Cc2cccs2)cc1` (stereo not given), for which the outcome was inactive.

With `CCCCNC(=S)NNC(=O)c1nn(C)c(C)c1Cl`, the result was inactive.

Regarding `CSc1ccc(/C=N/NC(=O)c2cccs2)cc1`, the result was inactive.

Take `CCCCCn1c(=S)[nH]c2ncccc2c1=O`: the potentiation is 39.5% (active).

On to `COc1ccc(NC(=O)/C(=C/c2ccc(OC(C)=O)c(OC)c2)NC(C)=O)cc1`, for which the result was inactive.

As to `CCCN(CCC)C(=S)NC(=O)c1ccc(-c2ccccc2)cc1`, the potentiation is 248% (active).

Regarding `CCN1C(=O)/C(=C/c2ccc(OCc3ccc(C(=O)O)cc3)c(Cl)c2)NC1=S`, the result was inactive.

Take `Cc1cc(S(=O)(=O)N2CCOCC2)ccc1OCC(=O)Nc1ccc(Br)cc1F`: the outcome was inactive.

As for `O=C(N/N=C/c1ccc(Sc2ccccn2)o1)c1cc2ccccc2cc1O`, the potentiation is 70% (active).

As to `O=C(O)c1ccc2c(c1)C(=O)N(c1ccc(Cl)cn1)C2=O`, the result was inactive.

With `COc1ccc(C(=O)CSc2nnc(CNC(=O)c3ccc(OC)cc3)n2C)cc1`, the potentiation was 21% (active).

With `O=C(NC(=S)Nc1ccccc1N1CCCC1)c1ccco1`, the potentiation was 21.5% (active).

Consider `CSC(C(=O)c1cc2ccccc2o1)c1ccccc1` (stereo not given), for which the outcome was inactive.

In the case of `Cc1ccccc1N(CC(=O)N/N=C/c1cc(C)n(-c2ccccc2C)c1C)S(C)(=O)=O`, the outcome was inactive.

For the compound `COc1cccc(OC)c1C(=O)Nc1cccc(-c2ccc3nncn3n2)c1`, the outcome was inactive.

For the compound `Cc1nn(CC(=O)NC(C)c2ccccc2)c(=O)c2ccccc12` (stereo not given), the potentiation was 85.5% (active).

Regarding `Cc1sc2nc[nH]c(=S)c2c1-c1ccccc1`, the potentiation was 93.5% (active).

Consider `CN(C)CCCn1c(=O)n(C2CCCCC2)c(=O)c2c3c(sc21)CCCCC3`, for which the potentiation was 224% (active).

Regarding `CCOc1ccc(CN(CCC#N)C(=S)NC(=O)c2ccccc2)cc1`, the potentiation is 47% (active).
